Key:
Mus musculus = test: Toxicity in mouse P388 cells allografted BDF/1 mouse consecutively administered on day 1 to day 9 post challenge measured on day 5; format: organism-based
P388 [1] = test: Antitumor activity against mouse P388 cells allografted in BDF/1 mouse assessed as increase in life span at optimal dose consecutively administered on day 1 to day 9 post challenge relative to control; format: functional
Summary of the method: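 P-388 tumour passaged as ascites in DBA/2 mice; 1×10^6 ascites cells given ip to BDF/1 mice on day 0. Drug given daily for 9 consecutive days from day 1 to groups of six mice at 20, 10, 5, 2.5, 1.25 and 0.625 mg/kg/day. Day of death recorded; % ILS calculated from treated vs control life spans; dose giving optimal % ILS reported.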

P388 [2] = test: Growth inhibition of mouse P388 cells by in vitro assay; format: functional, cell-based; details: read-out: I50
Summary of the method: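 P-388 murine leukemia cells kept in suspension culture were incubated with a range of diacridine concentrations. The concentration that reduced the rate of cell growth by 50% was taken as the I50.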

SMILES	LD10 (Mus musculus) [mg/kg/day]	ILS (P388 [1]) [%]	IC50 (P388 [2]) [nM]
COc1ccc2c(NCCCCCCCCNc3c4ccc(OC)cc4nc4cc([N+](=O)[O-])ccc34)c3ccc([N+](=O)[O-])cc3nc2c1	> 20	21	
CCCOc1cccc2c(NCCCCNc3c4ccccc4nc4c(OCCC)cccc34)c3ccccc3nc12.Cl	9.8	9	
CCOc1cccc2c(NCCCCCCCCNc3c4ccccc4nc4c(OCC)cccc34)c3ccccc3nc12	13.5	76	
COc1ccc(C)c2c(NCCCCCCCCNc3c4ccccc4nc4c(OC)ccc(C)c34)c3ccccc3nc12.Cl	12.5	20	
CSc1ccc2c(NCCCCCCCCNc3c4ccccc4nc4cc(SC)ccc34)c3ccccc3nc2c1.Cl	8	27	370
c1ccc2c(NCCCCCCCCCCCCNc3c4ccccc4nc4ccccc34)c3ccccc3nc2c1	6.5	10	320
c1ccc2c(NCCCCCNc3c4ccccc4nc4ccccc34)c3ccccc3nc2c1	12.5	36	
COc1ccc2c(NCCCCCCCCNc3c4ccc(Cl)cc4nc4cc(OC)ccc34)c3ccc(Cl)cc3nc2c1.Cl	> 20	17	
CCc1cccc2c(NCCNc3c4ccccc4nc4c(CC)cccc34)c3ccccc3nc12	16	20	
COc1cccc2c(NCCCCCCCCNc3c4ccc([N+](=O)[O-])cc4nc4c(OC)cccc34)c3ccc([N+](=O)[O-])cc3nc12.Cl	> 20	86	
O=[N+]([O-])c1ccc2c(NCCCCCCCCNc3c4ccccc4nc4cc([N+](=O)[O-])ccc34)c3ccccc3nc2c1	> 20	45	330
Cl.Nc1ccc2c(NCCCCCCNc3c4ccccc4nc4cc(N)ccc34)c3ccccc3nc2c1	> 20	47	210
c1ccc2c(NCCNc3c4ccccc4nc4ccccc34)c3ccccc3nc2c1	4.3	7	1420
Cc1ccc2c(NCCCCCCCCNc3c4ccccc4nc4c(C)c(C)ccc34)c3ccccc3nc2c1C.Cl	8	60	
COc1ccc2c(NCCNc3c4ccccc4nc4cc(OC)ccc34)c3ccccc3nc2c1.Cl	7.2	0	
c1ccc2c(NCCCCCCCNc3c4ccccc4nc4ccccc34)c3ccccc3nc2c1	12.5	67	320
CCc1cccc2c(NCCCCNc3c4ccccc4nc4c(CC)cccc34)c3ccccc3nc12	7.4	10	
Cl.Nc1ccc2c(NCCCCCCCCNc3c4ccccc4nc4cc(N)ccc34)c3ccccc3nc2c1	> 20	58	
c1ccc2c(NCCCCCCNc3c4ccccc4nc4ccccc34)c3ccccc3nc2c1	9	54	380
c1ccc2c(NCCCCCCCCCCCCNc3c4ccccc4nc4ncccc34)c3cccnc3nc2c1		10	
O=[N+]([O-])c1ccc2c(NCCCCCCNc3c4ccccc4nc4cc([N+](=O)[O-])ccc34)c3ccccc3nc2c1	> 20	37	480
CCc1cccc2c(NCCCCCCCCNc3c4ccccc4nc4c(CC)cccc34)c3ccccc3nc12	12	42	230
COc1ccc2c(NCCCCCCCCNc3c4ccccc4nc4cc(OC)ccc34)c3ccccc3nc2c1	10.5	84	
Cc1ccc2c(NCCCCCCCCNc3c4ccccc4nc4cc(C)ccc34)c3ccccc3nc2c1.Cl	7.3	59	
CSc1cccc2c(NCCCCCCCCNc3c4ccccc4nc4c(SC)cccc34)c3ccccc3nc12	> 20	13	860

— ChEMBL document CHEMBL3272331, “Diacridines, bifunctional intercalators. Chemistry and antitumor activity” (J Med Chem, 1978)
